Legend:
Type in all cases: ADME, organism-based
Homo sapiens [1] = species: Homo sapiens; experiment: Maximal change in blood glucose concentration in healthy human plasma with SLCO1B1 521CC genotype at 0.5 mg
Homo sapiens [2] = species: Homo sapiens; experiment: Maximal change in blood glucose concentration in healthy human plasma with SLCO1B1 521TC genotype at 0.5 mg
[3] = Oral bioavailability in human; conditions: in vivo
[4] = Tmax in healthy white human at 2 mg, po; conditions: in vivo
[5] = Tmax in healthy white human with CYP2C8*1/*1 genotype at 2 mg, po; conditions: in vivo
[6] = Tmax in healthy white human with CYP2C8*1/*3 genotype at 2 mg, po; conditions: in vivo
[7] = Tmax in healthy white human with CYP2C8*3/*3 genotype at 2 mg, po; conditions: in vivo
Homo sapiens [8] = experiment: Maximal change in insulin concentration in healthy white human plasma with CYP2C8*1/*3 genotype at 2 mg, po up to 6 hrs; conditions: in vivo
Procedure, shortened: (§1)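 Plasma insulin was sampled up to 6 h after a single oral 2 mg dose, with subjects fasting. It was measured by solid-phase enzyme-labelled chemiluminescent immunometric assay, calibration range 2–300 mU/l. Maximal change is the largest change from the baseline concentration within 6 h.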

Homo sapiens [9] = experiment: Mean change in blood glucose concentration in healthy white human plasma at 2 mg, po up to 6 hrs; conditions: in vivo
Procedure, shortened: (§2)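 Single 2 mg oral dose in healthy Caucasian volunteers genotyped for CYP2C8*3, with SLCO1B1 521T>C also typed. […] Mean change is the average difference between values up to 6 h post-dose and baseline. Fasting lasted to 6 h. Mean with 95% CI or SD by genotype group.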

Homo sapiens [10] = experiment: Maximal change in blood glucose concentration in healthy white human plasma at 2 mg, po up to 6 hrs; conditions: in vivo
Procedure, shortened: (§3)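 Venous blood glucose was read at each blood sampling time after a single oral 2 mg dose, with fasting up to 6 h. […] Maximal change is the largest change from baseline. Mean change is the average difference between values up to 6 h post-dose and baseline.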

Homo sapiens [11] = experiment: Maximal change in blood glucose concentration in healthy white human plasma with CYP2C8*1/*3 genotype at 2 mg, po up to 6 hrs; conditions: in vivo; procedure, shortened: as §3
Homo sapiens [12] = experiment: Maximal change in blood glucose concentration in healthy white human plasma with CYP2C8*3/*3 genotype at 2 mg, po up to 6 hrs; conditions: in vivo; procedure, shortened: as §3
Homo sapiens [13] = experiment: Mean change in insulin concentration in healthy white human plasma with SLCO1B1 521TT/CYP2C8*1/*1 combined genotype at 2 mg, po; conditions: in vivo
Procedure, shortened: (§4)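 Healthy Caucasians got a single 2 mg oral dose and were genotyped for CYP2C8*3 and SLCO1B1 521T>C. Plasma insulin was sampled from pre-dose to 6 h and measured by solid-phase enzyme-labelled chemiluminescent immunometric assay (calibration 2–300 mU/l). Mean change is the average of post-dose values minus baseline up to 6 h, summarised per genotype group.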

[14] = Cmax in healthy white human with SLCO1B1 521TC/CYP2C8*1/*1 combined genotype at 2 mg, po; parameters: dose 2 mg, route oral; conditions: in vivo
Procedure, shortened: (§5)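 Healthy Caucasians genotyped for CYP2C8*3 and SLCO1B1 521T>C were given a single oral 2 mg dose of repaglinide, and alcohol, caffeine and grapefruit were withheld. Plasma was sampled before dosing and at 15 times from 0.25 to 24 h. Drug was measured by LC-MS/MS against diclofenac internal standard, linear 0.098–79.139 µg/L. Noncompartmental analysis: Cmax taken as observed; AUC by linear/log-linear trapezoidal rule extrapolated to infinity.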

Homo sapiens [15] = experiment: Mean change in blood glucose concentration in healthy white human plasma SLCO1B1 521TC/CYP2C8*1/*1 combined genotype at 2 mg, po; conditions: in vivo; procedure, shortened: as §3
[16] = AUC (0 to infinity) in healthy white human with SLCO1B1 521TT/CYP2C8*1/*3 combined genotype at 2 mg, po; parameters: dose 2 mg, route oral, time infinity; conditions: plasma; procedure, shortened: as §5
[17] = Cmax in healthy white human with SLCO1B1 521TT/CYP2C8*1/*3 combined genotype at 2 mg, po; parameters: dose 2 mg, route oral; conditions: in vivo; procedure, shortened: as §5
Homo sapiens [18] = experiment: Mean change in insulin concentration in healthy white human plasma with SLCO1B1 521TT/CYP2C8*1/*3 combined genotype at 2 mg, po; conditions: in vivo; procedure, shortened: as §4
Homo sapiens [19] = experiment: Mean change in blood glucose concentration in healthy white human plasma SLCO1B1 521TT/CYP2C8*1/*3 combined genotype at 2 mg, po; conditions: in vivo; procedure, shortened: as §2
[20] = AUC (0 to infinity) in healthy white human with SLCO1B1 521TC/CYP2C8*1/*3 combined genotype at 2 mg, po; parameters: dose 2 mg, time infinity, route oral; conditions: plasma; procedure, shortened: as §5
Homo sapiens [21] = experiment: Mean change in insulin concentration in healthy white human plasma with SLCO1B1 521TC/CYP2C8*1/*3 combined genotype at 2 mg, po; conditions: in vivo; procedure, shortened: as §4
Homo sapiens [22] = experiment: Mean change in blood glucose concentration in healthy white human plasma SLCO1B1 521TC/CYP2C8*1/*3 combined genotype at 2 mg, po; conditions: in vivo; procedure, shortened: as §3
Homo sapiens [23] = experiment: Mean change in blood glucose concentration in healthy white human plasma SLCO1B1 521CC/CYP2C8*1/*3 combined genotype at 2 mg, po; conditions: in vivo; procedure, shortened: as §3
Homo sapiens [24] = experiment: Mean change in insulin concentration in healthy white human plasma with SLCO1B1 521TT/CYP2C8*3/*3 combined genotype at 2 mg, po; conditions: in vivo; procedure, shortened: as §4
Homo sapiens [25] = experiment: Mean change in insulin concentration in healthy white human plasma with CYP2C8*3/*3 genotype at 2 mg, po up to 6 hrs; conditions: in vivo; procedure, shortened: as §4
Homo sapiens [26] = experiment: Maximal change in insulin concentration in healthy white human plasma at 2 mg, po up to 6 hrs; conditions: in vivo; procedure, shortened: as §1
[27] = Cmax in healthy white human with CYP2C8*1/*1 genotype at 2 mg, po; parameters: dose 2 mg, route oral; conditions: in vivo; procedure, shortened: as §5
[28] = Oral clearance in healthy white human at 2 mg, po; conditions: in vivo
Procedure, shortened: (§6)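 Repaglinide was assayed by LC-MS/MS with diclofenac internal standard (LLOQ 0.098 µg/L). Noncompartmental analysis gave AUC by linear/log-linear trapezoidal rule extrapolated to infinity. Weight-adjusted oral clearance = dose/(AUC × body weight).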

[29] = Oral clearance in healthy white human with CYP2C8*3/*3 genotype at 2 mg, po; conditions: in vivo; procedure, shortened: as §6
[30] = Terminal half life in healthy white human with CYP2C8*1/*1 genotype at 2 mg, po; conditions: in vivo, read-out: beta t1/2 (converted)
Procedure, shortened: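 Single oral 2 mg dose; plasma sampled pre-dose and from 0:15 to 24 h post-dose (15 samples). Repaglinide measured by LC-MS/MS with diclofenac internal standard; calibration 0.098–79.139 µg/L. Noncompartmental analysis; AUC by linear/log-linear trapezoidal rule extrapolated to infinity. Reported as mean with 95% CI for all subjects and for each CYP2C8*3 genotype group.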

Homo sapiens [31] = experiment: Mean change in blood glucose concentration in healthy white human plasma SLCO1B1 521TT/CYP2C8*3/*3 combined genotype at 2 mg, po; conditions: in vivo; procedure, shortened: as §2
[32] = Cmax in healthy white human with SLCO1B1 521TC/CYP2C8*3/*3 combined genotype at 2 mg, po; parameters: dose 2 mg, route oral; conditions: in vivo; procedure, shortened: as §5
Homo sapiens [33] = experiment: Mean change in insulin concentration in healthy white human plasma with SLCO1B1 521TC/CYP2C8*3/*3 combined genotype at 2 mg, po; conditions: in vivo; procedure, shortened: as §4
[34] = Cmax in healthy white human with SLCO1B1 521CC/CYP2C8*3/*3 combined genotype at 2 mg, po; parameters: dose 2 mg, route oral; conditions: in vivo; procedure, shortened: as §5
Homo sapiens [35] = experiment: Mean change in insulin concentration in healthy white human plasma with SLCO1B1 521CC/CYP2C8*3/*3 combined genotype at 2 mg, po; conditions: in vivo; procedure, shortened: as §4

- Activity (Homo sapiens [1]): 2.3 mM
- Activity (Homo sapiens [2]): 1.9 mM
- bioavailability [3]: 60%
- Tmax [4]: 48 min
- Tmax [5]: 48 min
- Tmax [6]: 48 min
- Tmax [7]: 54 min
- Activity (Homo sapiens [8]): 17.3 mU/L
- Activity (Homo sapiens [9]): -0.53 mM
- Activity (Homo sapiens [10]): -1.69 mM
- Activity (Homo sapiens [11]): -1.83 mM
- Activity (Homo sapiens [12]): -1.48 mM
- Activity (Homo sapiens [13]): 7.1 mU/l
- Cmax [14]: 83.7 ng/mL
- Activity (Homo sapiens [15]): -0.5 mM
- AUC(0-inf) [16]: 117 ng·h/mL
- Cmax [17]: 57 ng/mL
- Activity (Homo sapiens [18]): 5.6 mU/l
- Activity (Homo sapiens [19]): -0.5 mM
- AUC(0-inf) [20]: 77.2 ng·h/mL
- Activity (Homo sapiens [21]): 5.6 mU/l
- Activity (Homo sapiens [22]): -1 mM
- Activity (Homo sapiens [23]): -0.2 mM
- Activity (Homo sapiens [24]): 1 mU/l
- Activity (Homo sapiens [25]): 2.6 mU/L
- Activity (Homo sapiens [26]): 18.8 mU/L
- Cmax [27]: 60.3 ng/mL
- CL/F [28]: 7.67 mL/min/kg
- CL/F [29]: 8 mL/min/kg
- half-life [30]: 72 min
- Activity (Homo sapiens [31]): -0.1 mM
- Cmax [32]: 15.3 ng/mL
- Activity (Homo sapiens [33]): 1.5 mU/l
- Cmax [34]: 67.9 ng/mL
- Activity (Homo sapiens [35]): 6.1 mU/l
SMILES: CCOc1cc(CC(=O)N[C@@H](CC(C)C)c2ccccc2N2CCCCC2)ccc1C(=O)O [REPAGLINIDE]

From ChEMBL document CHEMBL3526119, “Effect of the CYP2C8 genotype on the pharmacokinetics and pharmacodynamics of repaglinide” (Drug Metab Dispos, 2011)
